Source: ChEMBL document CHEMBL1152882, “Optimization of novel di-substituted cyclohexylbenzamide derivatives as potent 11 beta-HSD1 inhibitors” (Bioorg Med Chem Lett, 2009)

Assays:
[1] = target: T1, Nuclear receptor subfamily 1 group I member 2 (Homo sapiens, UniProt O75469); assay: Activation of human PXR expressed in human HepG2 cells at 2 uM by luciferase reporter gene assay relative to rifampin; format: cell-based; settings: hepg2, 2 µM
T1 sequence (O75469 whole entry): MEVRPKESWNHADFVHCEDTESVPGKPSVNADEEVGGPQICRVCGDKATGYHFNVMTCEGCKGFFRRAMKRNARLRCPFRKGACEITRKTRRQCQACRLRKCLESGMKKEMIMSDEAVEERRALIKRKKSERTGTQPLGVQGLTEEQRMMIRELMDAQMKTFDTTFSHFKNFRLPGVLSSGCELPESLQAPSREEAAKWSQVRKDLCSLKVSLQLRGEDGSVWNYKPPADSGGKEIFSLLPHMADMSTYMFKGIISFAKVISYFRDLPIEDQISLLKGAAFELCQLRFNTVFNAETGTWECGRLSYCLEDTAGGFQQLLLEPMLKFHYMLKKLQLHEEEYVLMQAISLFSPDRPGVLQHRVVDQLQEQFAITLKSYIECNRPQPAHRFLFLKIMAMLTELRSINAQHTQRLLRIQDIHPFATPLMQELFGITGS
How it was run: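 Transactivation was measured in HepG2 cells transfected with a luciferase reporter construct driven by human PXR cDNA. Luciferase activity was read by chemiluminescence and expressed as percent of the rifampin control.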

HeLa = assay: Cytotoxicity against human HeLa cells after 72 hrs by alamar blue assay
[2] = Metabolic stability in human liver microsomes assessed as compound turnover after 30 mins; format: ADME, Microsome; settings: read-out: Activity
[3] = Metabolic stability in rat liver microsomes assessed as compound turnover after 30 mins; format: ADME, Microsome; settings: read-out: Activity
[4] = target: 11-beta-hydroxysteroid dehydrogenase 1 (Homo sapiens, UniProt P28845); assay: Inhibition of FLAG-tagged full length human 11beta-HSD1 expressed in baculovirus-infected Trichoplusia ni Hi5 cells assessed as reduction of [3H]cortisone to [3H]cortisol by scintillation proximity assay in presence of NADPH; format: cell-based, BTI-TN-5B1-4
[5] = Clearance in rat at 0.5 mg/kg, iv and 2 mg/kg, po; format: ADME, organism-based; settings: in vivo
How it was run: (§1)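 Single-dose PK: intravenous dose 0.5 or 0.7 mg/kg (footnotes a, b), oral dose 2.0 mg/kg. Reported parameters are iv clearance (L/h/kg), Vdss (L/kg), oral AUC and % oral bioavailability.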

[6] = Volume of distribution at steady state in rat at 0.5 mg/kg, iv and 2 mg/kg, po; format: ADME, organism-based; settings: in vivo, read-out: Vdss; how it was run: as §1
[7] = AUC in rat at 2 mg/kg, po; format: ADME, organism-based; design: dose 2 mg/kg, route oral; settings: plasma; how it was run: as §1
[8] = Bioavailability in rat at 0.5 mg/kg, iv and 2 mg/kg, po; format: ADME, organism-based; settings: in vivo; how it was run: as §1
[9] = Clearance in cynomolgus monkey at 0.5 mg/kg, iv and 2 mg/kg, po; format: ADME, organism-based, Macaca fascicularis; settings: in vivo; how it was run: as §1
[10] = Volume of distribution at steady state in cynomolgus monkey at 0.5 mg/kg, iv and 2 mg/kg, po; format: ADME, organism-based, Macaca fascicularis; settings: in vivo, read-out: Vdss; how it was run: as §1
[11] = AUC in cynomolgus monkey at 2 mg/kg, po; format: ADME, organism-based, Macaca fascicularis; design: dose 2 mg/kg, route oral; settings: plasma; how it was run: as §1
[12] = Bioavailability in cynomolgus monkey at 0.5 mg/kg, iv and 2 mg/kg, po; format: ADME, organism-based, Macaca fascicularis; settings: in vivo; how it was run: as §1
[13] = target: 11-beta-hydroxysteroid dehydrogenase 1 (Rattus norvegicus, UniProt P16232); assay: Inhibition of rat 11beta-HSD1
How it was run: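 Biochemical assay using baculovirus-produced recombinant full-length rat 11β-HSD1 with NADPH as cofactor. Substrate is [3H]cortisone. The [3H]-cortisol formed is captured by anti-cortisol monoclonal antibody SPA beads and quantified by scintillation. IC50 is from dose-response curve fitting of at least duplicate samples.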

[14] = Fraction unbound in human serum by ultracentrifugation assay; format: ADME, cell-free
How it was run: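 Human protein binding was measured with separation by ultracentrifugation and reported as fraction unbound.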

Rattus norvegicus = assay: Inhibition of 11beta-HSD1 in epididymal fat tissue of po dosed Sprague-Dawley rat assessed as reduction in [3H]cortisol production after 2 hrs by scintillation proximity assay; settings: Adipose tissue
[15] = Tmax in po dosed Sprague-Dawley rat; format: ADME, organism-based; settings: in vivo
Cynomolgus monkey = assay: cells; settings: Macaca fascicularis, Adipose tissue
[16] = Clearance in rat at 0.7 mg/kg, iv and 2 mg/kg, po; format: ADME, organism-based; settings: in vivo; how it was run: as §1
[17] = Volume of distribution at steady state in rat at 0.7 mg/kg, iv and 2 mg/kg, po; format: ADME, organism-based; settings: in vivo, read-out: Vdss; how it was run: as §1
[18] = Bioavailability in rat at 0.7 mg/kg, iv and 2 mg/kg, po; format: ADME, organism-based; settings: in vivo; how it was run: as §1
[19] = Clearance in cynomolgus monkey at 0.5 mg/kg, iv and 2 mg/kg, po; settings: in vivo
[20] = Bioavailability in cynomolgus monkey at 0.5 mg/kg, iv and 2 mg/kg, po; settings: in vivo
[21] = Volume of distribution at steady state in cynomolgus monkey at 0.5 mg/kg, iv and 2 mg/kg, po; settings: in vivo, read-out: Vdss

11-beta-hydroxysteroid dehydrogenase 1 (Homo sapiens, UniProt P28845), sequence (P28845 whole entry): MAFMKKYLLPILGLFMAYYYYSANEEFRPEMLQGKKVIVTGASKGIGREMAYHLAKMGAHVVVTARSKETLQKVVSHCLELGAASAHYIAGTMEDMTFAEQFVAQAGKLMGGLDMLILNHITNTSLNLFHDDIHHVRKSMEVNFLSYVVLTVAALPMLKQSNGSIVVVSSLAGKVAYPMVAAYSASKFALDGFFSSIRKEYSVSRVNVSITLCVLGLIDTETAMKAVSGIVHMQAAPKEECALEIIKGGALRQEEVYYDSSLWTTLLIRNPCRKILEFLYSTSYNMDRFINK
11-beta-hydroxysteroid dehydrogenase 1 (Rattus norvegicus, UniProt P16232), sequence (P16232 whole entry): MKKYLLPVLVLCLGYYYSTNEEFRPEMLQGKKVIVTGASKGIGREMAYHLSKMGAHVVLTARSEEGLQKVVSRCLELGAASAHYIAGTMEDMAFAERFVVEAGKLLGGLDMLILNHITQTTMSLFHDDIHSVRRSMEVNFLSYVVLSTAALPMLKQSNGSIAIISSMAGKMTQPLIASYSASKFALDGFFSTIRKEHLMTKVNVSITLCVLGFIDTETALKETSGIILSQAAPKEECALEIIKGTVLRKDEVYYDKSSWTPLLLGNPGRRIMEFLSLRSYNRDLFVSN

Structure (SMILES)	Activity [1]	IC50 (HeLa)	metabolised at 0.5 h [2]	metabolised at 0.5 h [3]	other results
C[C@](O)(c1ccc(C(=O)N(C2CC2)[C@H]2CC[C@H](c3ccccc3)CC2)cc1)C(F)(F)F	31%	> 10000 nM	< 5%		
C[C@](O)(c1ccc(C(=O)N(C2CC2)[C@H]2CC[C@](O)(c3ccccc3)CC2)cc1)C(F)(F)F	< 5%	5100 nM	< 5%	< 5%	
CC(C)[C@]1(O)CC[C@@H](N(C(=O)c2ccc([C@](C)(O)C(F)(F)F)cc2)C2CC2)CC1	< 3.4%	> 10000 nM	10%	69%	
C[C@](O)(c1ccc(C(=O)N(C2CC2)[C@H]2CC[C@@H](c3cccnc3)CC2)cc1)C(F)(F)F	38%	> 10000 nM	94%		IC50 [4]: 1.6 nM
C[C@](O)(c1ccc(C(=O)N(C2CC2)[C@H]2CC[C@@H](c3ccc(C#N)cc3)CC2)cc1)C(F)(F)F	75%	> 10000 nM	33%		IC50 [4]: 4.9 nM
C[C@](O)(c1ccc(C(=O)N(C2CC2)[C@H]2CC[C@](O)(c3ccccn3)CC2)cc1)C(F)(F)F	6.1%	> 10000 nM	< 5%	< 5%	
C[C@](O)(c1ccc(C(=O)N(C2CC2)[C@H]2CC[C@](O)(C3CC3)CC2)cc1)C(F)(F)F	< 5%	> 10000 nM	< 5%	7.4%	clearance [5]: 4 mL/min/kg; Vd [6]: 2.7 L/kg; AUC [7]: 8900 ng·h/mL; bioavailability [8]: 76%; clearance [9]: 1.83 mL/min/kg; Vd [10]: 1.5 L/kg; AUC [11]: 4700 ng·h/mL; bioavailability [12]: 43%; IC50 [13]: 244 nM; fraction unbound [14]: 0.12; ED50 (Rattus norvegicus): 10 mg/kg; Tmax [15]: 2 h; IC50 (Cynomolgus monkey): 640 nM
C[C@](O)(c1ccc(C(=O)N(C2CC2)[C@H]2CC[C@H](c3ccc(C#N)cc3)CC2)cc1)C(F)(F)F	11%	1100 nM	< 5%		IC50 [4]: 0.76 nM
C[C@](O)(c1ccc(C(=O)N(C2CC2)[C@H]2CC[C@](C#N)(C3CC3)CC2)cc1)C(F)(F)F	< 5%	> 10000 nM	< 10%	< 10%	AUC [7]: 4100 ng·h/mL; clearance [16]: 3.17 mL/min/kg; Vd [17]: 2.2 L/kg; bioavailability [18]: 40%; AUC [11]: 1000 ng·h/mL; clearance [19]: 1.55 mL/min/kg; bioavailability [20]: 5%; Vd [21]: 1.9 L/kg
C[C@@](O)(c1ccc(C(=O)N(C2CC2)[C@H]2CC[C@@](C#N)(c3ccccn3)CC2)cc1)C(F)(F)F	6.3%	> 10000 nM	6.9%	95%	
C[C@](O)(c1ccc(C(=O)N(C2CC2)[C@H]2CC[C@](C#N)(c3ccc(C#N)cc3)CC2)cc1)C(F)(F)F	< 5%	> 10000 nM	6.8%	< 5%	
C[C@](O)(c1ccc(C(=O)N(C2CC2)[C@H]2CC[C@H](c3cccnc3)CC2)cc1)C(F)(F)F	2.2%	2500 nM	< 5%		IC50 [4]: 1.7 nM
C[C@](O)(c1ccc(C(=O)N(C2CC2)[C@H]2CC[C@](C#N)(c3ccccc3)CC2)cc1)C(F)(F)F	< 5%	> 10000 nM	< 5%	6%	
C[C@](O)(c1ccc(C(=O)N(C2CC2)[C@H]2CC[C@](O)(c3cccnc3)CC2)cc1)C(F)(F)F	< 5%	> 10000 nM	< 5%	< 5%	
C[C@](O)(c1ccc(C(=O)N(C2CC2)[C@H]2CC[C@](C#N)(c3cccnc3)CC2)cc1)C(F)(F)F	< 5%	> 10000 nM	< 5%	35%	
C[C@](O)(c1ccc(C(=O)N(C2CC2)[C@H]2CC[C@](O)(CC3CC3)CC2)cc1)C(F)(F)F	5.9%	2800 nM	10%	43%	
C[C@@](O)(c1ccc(C(=O)N(C2CC2)[C@H]2CC[C@](C#N)(c3ccccn3)CC2)cc1)C(F)(F)F	7.6%	> 10000 nM	< 5%	14%	
C[C@](O)(c1ccc(C(=O)N(C2CC2)[C@H]2CC[C@@](C)(O)CC2)cc1)C(F)(F)F	< 5%	> 10000 nM	< 5%	< 5%	
C[C@](O)(c1ccc(C(=O)N(C2CC2)[C@H]2CC[C@@](O)(c3ccccc3)CC2)cc1)C(F)(F)F	< 5%	> 10000 nM	15%	> 95%	
